A selection: hits, their analogues and other compounds. The true share with any hit is near 2.3%.
ABCB1 inh: inhibitors of human ABCB1 transporter, ABCG2 counter-screen; P08183; CCRF-Adr cells, JC-1 efflux, flow cytometry; inhibition, % at 6.6 µM; 190,000 tested, 0.067% active; AID 1326; in the data active means inhibition above about 40%;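 further: 0% = vehicle and 100% = reference inhibitor; higher value means more JC-1 retained so stronger ABCB1 efflux block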
MEKK3 PB1 HTS: raises or lowers MEK5 binding to the human MEKK3 PB1 domain. binding response (% of control), % at 10 µM. AID 1529. bead-based flow cytometry, Alexa488-MEK5 binding to MEKK3; actives lie on both sides; 0 = blocked by unlabeled MEK5, 100 = vehicle. 290,000 tested, 1.4% active. Q99759;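 active means binding response more than 3 SD above or below the average of its plate-row segment, actives on both sides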;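 further: Alexa488 bead fluorescence after subtracting the streptavidin-only scavenger bead signal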
Target sequence (Q99759 whole entry, looked up, the tested form may be a part): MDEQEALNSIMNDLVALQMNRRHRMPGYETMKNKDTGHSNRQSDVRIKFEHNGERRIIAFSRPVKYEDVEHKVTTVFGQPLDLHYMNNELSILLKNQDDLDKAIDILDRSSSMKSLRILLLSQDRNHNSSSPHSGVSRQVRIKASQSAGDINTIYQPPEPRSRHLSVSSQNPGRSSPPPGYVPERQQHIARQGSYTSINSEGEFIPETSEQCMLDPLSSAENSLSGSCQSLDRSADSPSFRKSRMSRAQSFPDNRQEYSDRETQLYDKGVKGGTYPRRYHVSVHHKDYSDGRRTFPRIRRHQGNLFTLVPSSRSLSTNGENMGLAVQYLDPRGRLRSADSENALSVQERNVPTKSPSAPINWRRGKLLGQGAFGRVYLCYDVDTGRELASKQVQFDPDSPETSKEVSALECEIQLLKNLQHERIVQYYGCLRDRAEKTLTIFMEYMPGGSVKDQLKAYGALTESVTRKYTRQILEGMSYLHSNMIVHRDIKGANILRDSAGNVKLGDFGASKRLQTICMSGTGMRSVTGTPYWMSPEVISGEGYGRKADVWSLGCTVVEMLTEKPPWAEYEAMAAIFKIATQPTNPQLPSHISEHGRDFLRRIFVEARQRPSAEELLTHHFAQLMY
MEKK2 mut-MEK5: signal of MEK5 binding to mutant human MEKK2 PB1 domain; 290,000 tested, 0.35% active; percent response, % at 10 µM; AID 1530; bead flow cytometry, Alexa488-MEK5 binding to MEKK2 mutant; in the data active means percent response above about 24%, passing the limit was not always enough
ABCG2 inh: inhibitors of human ABCG2 transporter, ABCB1 counter-screen; 190,000 tested, 0.1% active; inhibition, % at 6.6 µM; IgMXP3 cells, JC-1 efflux, flow cytometry; Q9UNQ0;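 active means inhibition above 80%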;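 further: 0% = DMSO and 100% = nicardipine control wells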
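Times: 10 min at 25 °C | Test system: Two drug-resistant human cell lines, ABCG2 and ABCB1 | Quantity: 3 million cells/mL final, two lines in 1:1 ratio | Signal: Flow cytometry, 530 nm JC-1 signal | Dosing: Compound at 6.6 µM | Controls: Nicardipine and DMSO wells | Reagent: JC-1 as fluorescent efflux pump substrate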
MEKK2 WT-MEK5: raises or lowers MEK5 binding to wildtype human MEKK2 PB1 domain. binding response (% of control), % at 10 µM. AID 1531. 290,000 tested, 1.1% active. Q9Y2U5. bead flow cytometry, Alexa488-MEK5 binding to MEKK2 WT; actives lie on both sides; in the data active means binding response below about 67% or above about 130%
MEKK2wt confirm: raises or lowers MEK5 binding to wildtype human MEKK2, retest. shares compounds with MEKK3 PB1 HTS. bead flow cytometry, Alexa488-MEK5 binding to MEKK2 WT; actives lie on both sides. binding response (% of control), % at 10 µM. 5,900 tested, 2.4% active. AID 1892; in the data active means binding response below about 16% or above about 210%; inactive means in between
MEKK2mut confirm: signal of MEK5 binding to mutant human MEKK2, retest | shares compounds with MEKK3 PB1 HTS | bead flow cytometry, Alexa488-MEK5 binding to MEKK2 mutant | AID 1893 | 5,900 tested, 2% active | percent response, % at 10 µM; in the data active means percent response mostly above about 71%, no sharp cut-off; inactive means mostly below about 38%;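 further: higher means compound restores mutant binding toward wildtype level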
MEKK3-MEK5 inh: MEKK3-MEK5 PB1 inhibition, single concentration confirmation | shares compounds with MEKK3 PB1 HTS | bead flow cytometry, Alexa488-MEK5 binding to MEKK3; hits give low values | binding response (% of control), % at 10 µM | 5,900 tested, 1.8% active | AID 1894;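 active means binding response below 72% of control, or above a set upper limit, though filed actives all read lower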;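 further: 100% = DMSO only wells and 0% = binding blocked by excess unlabeled MEK5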
Active calls of the source: *; ? = inconclusive; / = no result given; ! = not active in a repeat; [ ] = another dose, or the depositor's remark.

SMILES | ABCB1 inh | MEKK3 PB1 HTS | MEKK2 mut-MEK5 | ABCG2 inh | MEKK2 WT-MEK5 | MEKK2wt confirm | MEKK2mut confirm | MEKK3-MEK5 inh
O=C1CSC(=S)N1c1cccnc1 | -0.1 | 86.0 | -10.0 | -0.2 | 89.0 | / | / | /
O=c1[nH]ncn2cccc12 | 0.1 | 78.0*[inhibitor] | -5.0 | 0.3 | 92.0 | 99.0 | 10.0 | 105.0
COC(=O)CN1C(=O)C2(OCCCO2)c2ccccc21 | 1.3 | 100.0 | 3.0 | 3.2 | 104.0 | / | / | /
COCCNC(=O)c1cc2c(=O)n(C)c3ccccc3c2n1C | 0.6 | 101.0 | 2.0 | 4.1 | 101.0 | / | / | /
CCOc1ccc(N(C)S(=O)(=O)c2ccc(-c3cc(C)no3)s2)cc1 | / | 99.0 | 0.0 | / | 98.0 | / | / | /
COc1ccc(C(=O)NC(=S)Nc2cc3oc4ccccc4c3cc2OC)cc1 | -1.7 | 95.0 | -2.0 | -9.6 | 91.0 | / | / | /
CCCCn1c(=O)c(-c2ccccc2)c(O)c2ccccc21 | 0.2 | 131.0* | 5.0 | 0.0 | 129.0 | 104.0 | -4.0 | 100.0
CN1CCC(=C2c3ccccc3CCc3sccc32)CC1 | / | 116.0 | 15.0 | 0.7 | 155.0*! | 126.0 | 16.0 | 95.0
Cc1cccc(NC(=O)COC(=O)c2cc(C)oc2C)c1 | 0.2 | 129.0* | 4.0 | 5.0 | 114.0 | 105.0 | 2.0 | 103.0
CCCCN(C(=O)c1ccc(S(=O)(=O)N(CC)CC)cc1)c1c(N)n(CCC)c(=O)[nH]c1=O | / | 101.0 | -1.0 | / | 99.0 | / | / | /
O=C(NCCN1CCOCC1)C(=O)c1c[nH]c2ccccc12 | / | 102.0 | 0.0 | / | 98.0 | / | / | /
O=C(C1=C[C@@H](c2ccc(C(F)(F)F)cc2)C[C@@H](OCCCCO)O1)N1CCN(Cc2ccccc2)CC1 | 1.3 | 73.0*[inhibitor] | 2.0 | 3.9 | 103.0 | 107.0 | 3.0 | 104.0
Cc1onc(C(=O)N2CCN(c3ccccc3F)CC2)c1-c1ccccc1Cl | 1.4 | 130.0* | 1.0 | 7.0 | 104.0 | 99.0 | 0.0 | 101.0
O=c1cc(CO)oc(CN2CCN(Cc3ccccc3)CC2)c1O | 0.2 | 116.0 | 14.0 | 0.8 | 135.0* | 101.0 | 0.0 | 99.0
Cc1cccc(NS(=O)(=O)c2ccc3[nH]c(=O)[nH]c3c2)c1C | / | 97.0 | -9.0 | / | 95.0 | / | / | /
O=C(CN1CCOCC1)Nc1nc(-c2ccc3c(c2)CCN3S(=O)(=O)c2ccccc2)cs1 | 1.1 | 2.0*[inhibitor] | -26.0 | 1.2 | 3.0*[inhibitor] | 99.0 | -9.0 | 101.0
COc1ccccc1N1CCN(C(=O)c2c(-c3c(F)cccc3Cl)noc2C)CC1 | / | 101.0 | 3.0 | / | 101.0 | / | / | /
COc1ccc(OC)c(-c2cc(C(F)(F)F)c3c(n2)sc2c(O)cc(=O)[nH]c23)c1 | -0.2 | 69.0*[inhibitor] | -1.0 | 0.0 | 91.0 | 87.0 | -9.0 | 91.0
CCN(CC)c1nc2ccccc2n(Cc2cccc(OC)c2)c1=O | / | 100.0 | 2.0 | / | 102.0 | / | / | /
Cc1cc(C(=O)COc2cccnc2[N+](=O)[O-])c(C)n1-c1ccccc1 | 0.7 | 90.0 | -3.0 | 7.6 | 90.0 | / | / | /
COc1ccc(S(=O)(=O)NCc2csc(C)n2)cc1OC | / | 102.0 | 10.0 | / | 105.0 | / | / | /
Cc1ccc(OCC(O)Cn2c(N3CCCCC3)nc3c2c(=O)[nH]c(=O)n3C)cc1C (configuration not stated) | / | 105.0 | 4.0 | / | 105.0 | / | / | /
CCOC(=O)C1=C(C)NC(=O)C1CC(=O)Nc1ccccc1 (configuration not stated) | 0.5 | 125.0* | 6.0 | 4.8 | 115.0 | 102.0 | 2.0 | 99.0
Cc1ccc(SC[C@H](Cc2ccccc2)N2CC[C@@H](NC(=O)OCc3ccccc3)CCC2=O)cc1 | / | 100.0 | -3.0 | / | 96.0 | / | / | /
CCC(C)NC(=O)C1CCN(S(=O)(=O)N2CCCC2)CC1 (configuration not stated) | 0.8 | 1.0*[inhibitor] | -20.0 | 2.9 | -3.0*[inhibitor] | 98.0 | -4.0 | 100.0
SMILES | ABCB1 inh | MEKK3 PB1 HTS | MEKK2 mut-MEK5 | ABCG2 inh | MEKK2 WT-MEK5 | MEKK2wt confirm | MEKK2mut confirm | MEKK3-MEK5 inh
Cc1ccc(NC(=O)NC(=O)N(C(C)C)S(=O)(=O)c2ccc(C)cc2)cc1 | -0.3 | 82.0 | -1.0 | 0.0 | 96.0 | / | / | /
COC(=O)c1cc(C)cc(=O)o1 | / | 100.0 | -1.0 | / | 99.0 | / | / | /
CCOC(=O)c1sc(NC(=O)C2CC(=O)N(c3ccc(OCC)cc3)C2)nc1C (configuration not stated) | / | 101.0 | 1.0 | / | 101.0 | / | / | /
CCOCCOC(=O)C1=C(C)N(C)C(=O)NC1c1ccccc1Cl (configuration not stated) | 0.1 | 1.0*[inhibitor] | -19.0 | 0.3 | 0.0*[inhibitor] | 104.0 | 2.0 | 102.0
Cc1ccc(SCCC(=O)NCc2ccncc2)cc1 | -2.6 | 99.0 | -5.0 | -2.0 | 94.0 | / | / | /
COc1ccc(CNCC(O)(c2ccc(Cl)cc2)c2ccc(Cl)cc2)cc1OC | 6.3 | 113.0 | 39.0 | 7.7 | 179.0* | 131.0 | 9.0 | 100.0
Cc1cc2cc(CNC(=O)Nc3ccccc3)ccc2n1C | -0.2 | 87.0 | 4.0 | 3.9 | -4.0*[inhibitor] | 92.0 | 3.0 | 95.0
COc1ccc(CCNC(=O)c2cccc(Br)c2)cc1OC | / | 104.0 | 2.0 | / | 102.0 | / | / | /
CCc1ccc(C(=O)NCc2ccc(Cl)cc2)cc1 | 0.4 | 71.0*[inhibitor] | -1.0 | 6.2 | 97.0 | 98.0 | -1.0 | 102.0
C#CCOCCOCCOCCNc1nc(N2CCN(C(=O)[C@H](CCC(=O)O)n3cc(C(N)Cc4ccc(O)cc4)nn3)CC2)nc(N2CCN(C(=O)[C@H](Cc3ccc(O)cc3)n3cc(C(N)CC(C)C)nn3)CC2)n1 (some centres not stated) | / | 108.0 | 3.0 | / | ? | / | / | /
O=C(Nc1ccc(Nc2ccncc2)cc1)c1ccc([N+](=O)[O-])cc1 | / | 98.0 | 12.0 | / | 103.0 | / | / | /
O=C(CSc1nc2cc(Cl)ccc2s1)NC(=O)NCc1ccco1 | -0.1 | 81.0*[inhibitor] | -11.0 | 0.1 | 85.0 | 99.0 | -1.0 | 100.0
O=C(CCN1C(=O)COc2ccccc21)NCCCN1CCc2ccccc2C1 | 0.2 | 87.0 | -5.0 | 0.8 | 93.0 | / | / | /
O=C(Cn1cc(C(F)(F)F)cc(Cl)c1=O)NCc1ccccc1 | / | 99.0 | -1.0 | / | 103.0 | / | / | /
COc1ccc(Oc2ccc(C(F)(F)F)cc2NC(=O)c2ccc(C)cc2)cc1 | / | 142.0* | 37.0 | / | 135.0 | 105.0 | -2.0 | 103.0
COc1cc(CNCCCN2CCOCC2)ccc1OCC(=O)Nc1cccc(C(F)(F)F)c1 | 3.3 | 104.0 | 8.0 | 5.0 | 119.0 | / | / | /
COc1cc(/C=C(\C#N)C(=O)NCCc2ccccc2)cc(OC)c1O | 1.2 | 101.0 | 2.0 | 32.2 | 105.0 | / | / | /

Bioassay records as filed in PubChem.
